# High-throughput results deposited in PubChem by several laboratories.
# HSF1 inh – HSF1 inhibition. NIH3T3-HGL HSE-luciferase, MG132-induced, luminescence 8 h; hits give low values. activity change, negative = inhibition, % at 7.5 µM (by protocol). hit rate 0.77% among 300,000. AID 2098;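 active means more than half of replicate wells show activity change below -50%, luminescence cut by over half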;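 further: luciferase reports HSF-1 transcriptional activity via heat shock element; 0% = median of DMSO wells and -100% = zero luminescence signal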
# Jurkat NFkB inh – inhibitors of the PMA/ionomycin-induced NF-kB reporter in Jurkat cells; PMA/ionomycin-induced NF-kB luciferase reporter, luminescence; inhibition, % at 4 µM; hit rate 0.53% among 330,000; in the data active means inhibition above about 50%
# T cruzi inh – T. cruzi replication inhibition; T. cruzi beta-gal in NIH3T3, luminescence, 90 h; inhibition, % (no concentration beside the values); hit rate 1.4% among 300,000;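 active means mean inhibition across valid replicates above about 55%, limit read from the data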;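 further: signal also drops with host cell toxicity which is not excluded here; 0% = plate median of DMSO wells and 100% = zero luminescence signal; higher percent means less beta-gal luminescence so fewer parasites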
#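 Assay system: NIH/3T3 host cells with β-galactosidase reporter T. cruzi; input: 5,000 host fibroblasts per well; compound: single 50 nL compound addition per well in DMSO; timing: ≥90 h infection period, 3 h prior cell attachment; measured by: GalScreen β-gal luminescence, detergent lysis, 60 min; evaluation: percent inhibition of parasite-derived β-gal signal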
# 697 NFkB inh – inhibitors of the PMA/ionomycin-induced NF-kB reporter in 697 B cells; inhibition, % at 4 µM; hit rate 0.33% among 330,000; AID 435022; 697 B-cell NF-kB luciferase reporter, 16 h; in the data active means inhibition above about 35%
# HSF-1 act – increases HSF-1 driven luciferase reporter signal; NIH3T3-HGL HSF-1 luciferase reporter, MG132, 8 h; 100% = twice DMSO control signal; activation, % at 9 µM; hit rate 1.7% among 300,000;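 active means mean replicate activation of at least 50% with a set share of replicates each reaching 50%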;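 further: 0% = median of the neutral control wells and 100% = twice that signal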
# GPR7 antag – antagonists of human GPR7 (neuropeptides B/W receptor 1) | P48145 | inhibition, % at 4.4 µM | hit rate 1.1% among 290,000 | GPR7-expressing cells, fluorescence antagonist assay; in the data active means inhibition above about 16%, passing the limit was not always enough;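 further: cells stimulated with the agonist NPW; 0% = agonist with vehicle and 100% = vehicle without agonist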
# Target sequence (P48145 whole entry, looked up): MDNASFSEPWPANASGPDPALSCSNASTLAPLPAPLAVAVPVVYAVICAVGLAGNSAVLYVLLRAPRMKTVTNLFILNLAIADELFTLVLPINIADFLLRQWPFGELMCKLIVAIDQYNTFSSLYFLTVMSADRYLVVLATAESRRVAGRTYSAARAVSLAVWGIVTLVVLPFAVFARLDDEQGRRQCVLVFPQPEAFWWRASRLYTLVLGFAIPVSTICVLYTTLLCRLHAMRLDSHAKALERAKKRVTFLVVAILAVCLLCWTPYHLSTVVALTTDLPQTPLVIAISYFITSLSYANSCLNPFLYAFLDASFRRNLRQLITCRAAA
# GPR7 antag cf – human GPR7 antagonism, confirmation assay | hit rate 52% among 2,400 | GPR7-expressing cells, calcium fluorescence antagonist mode | inhibition, % at 4.4 µM | shares compounds with GPR7 antag | AID 1952; in the data active means inhibition above about 24%;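 further: stimulated with the GPR7 agonist NPW; 0% = agonist plus vehicle and 100% = vehicle alone without agonist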
# MCHR1 antagonist – antagonizes human MCHR1, a GPR7 antagonist counter-screen | shares compounds with GPR7 antag | MCHR1-expressing cells, fluorescence antagonist assay | inhibition, % at 4.4 µM | hit rate 62% among 2,400 | AID 2148; in the data active means inhibition above about 22%;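 further: 0% = vehicle with agonist and 100% = vehicle without agonist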
# * marks the source's active call; other numbers are inactive results; x = not tested or not shown. This is a sample that favours compounds with a hit; in the whole collection about 4.8% have one here.
SMILES,HSF1 inh,Jurkat NFkB inh,T cruzi inh,697 NFkB inh,HSF-1 act,GPR7 antag,GPR7 antag cf,MCHR1 antagonist
COc1cccc(C2=NOC(C(=O)NCc3ccc(F)cc3)C2)c1 (stereo not given),-16,-4,-31,-9,-12,12,x,x
O=C(/C=C/Nc1ccccc1O)c1ccco1,24,-70,-1,-27,32,-11,x,x
NC(=O)CC(NC(=O)Cc1cccc2ccccc12)c1ccc(NCCc2ccccc2F)c([N+](=O)[O-])c1 (stereo not given),5,12,-5,15,-6,x,x,x
CN1C(=O)C(O)(CC(=O)/C=C/C=C/c2ccccc2)c2ccccc21 (stereo not given),9,16,-4,-1,19,23*,-16,10
Cn1nnnc1Sc1ncnc2scc(-c3ccc(Br)cc3)c12,x,6,x,-79,x,x,x,x
O=[N+]([O-])c1ccc(-c2ccc(/C=N/Nc3nc(N4CCCC4)nc(N4CCCC4)n3)o2)cc1,0,8,42,5,21,-16,x,x
COc1ccc(OC)c2sc(N(CCN(C)C)C(=O)/C=C/c3cccs3)nc12,0,9,-5,-29,4,31*,13,19
N#Cc1ccccc1CSc1ccc(-c2nc3ccccc3[nH]2)cn1,23,-37,13,-59,49,31*,5,74*
COc1ccccc1/C=C/C(=O)NCC(=O)N1CCC(N(C)C2CCCC2)CC1,-6,4,4,-4,-2,-9,x,x
CCOC(=O)C(/C(C)=N/NC(=O)C1CC1c1ccccc1)C(C)C (stereo not given),10,0,-3,-1,17,1,x,x
Cc1ccc(Cn2c(O)c(N=NC(=S)Nc3ccccc3F)c3ccccc32)cc1,-21,5,66*,-15,-17,-10,x,x
CCCCn1c(N)c(N(CC(C)C)C(=O)c2cccc(S(=O)(=O)N3CCCCCC3)c2)c(=O)[nH]c1=O,-6,-4,-3,2,-3,28*,-6,4
COc1ccc(-n2c(=S)[nH]c3cc(C(=O)Nc4ccccc4OC)ccc3c2=O)c(OC)c1,1,-7,-10,27,1,31*,24*,46*
CCC(CC)c1nc(C#N)c(NCc2ccccc2)o1,-43,17,-7,-7,-55,31*,11,28*
Cc1cccc(NS(=O)(=O)c2ccc(C(=O)NCC(c3ccccc3)N(C)C)cc2)c1C (stereo not given),4,8,27,-16,1,33*,47*,58*
CC(C)OC(=O)CSc1nnnn1-c1ccc2c(c1)OCCO2,26,-5,0,10,19,-13,x,x
CS(=O)(=O)Nc1cccc(C2=NN(C(=O)c3ccccc3)C(c3cccs3)C2)c1 (stereo not given),8,-5,2,0,16,3,x,x
O=C(COc1ccccc1)N1CCc2ccccc21,26,-64,-36,-63,48,0,x,x
Cc1cccc(N2CCN(C(=O)COc3ccc4ccc(=O)oc4c3)CC2)c1C,11,37,2,-15,38,37*,45*,42*
Cc1nc2cc(C(=O)NCc3cccnc3)ccc2n1-c1ccc(F)cc1F,-5,-5,18,6,3,6,x,x
COc1cc(C(=O)NCc2nnc(SCC(=O)N3CCc4ccccc43)o2)cc(OC)c1OC,2,-7,-1,9,8,30*,0,-15
Clc1ccc(OCCCNCc2ccccc2)c(Br)c1,-11,4,37,10,-21,26*,40*,54*
CN(c1ccccc1)S(=O)(=O)c1cccc(C(=O)OCC(=O)NCc2ccccc2)c1,x,10,x,5,x,x,x,x
CC(C(=O)Nc1ccc2c(c1)OCO2)c1ccc([N+](=O)[O-])cc1 (stereo not given),-3,-4,5,16,2,5,x,x
